Rows were chosen to be rich in hits. Some 5.6% of all compounds tested hit in one or more screens of this group.
UPR CHOP act = activators of apoptotic CHOP UPR arm, primary screen, cell-based, CHO-CHOP luciferase reporter, luminescence, uHTS; UPR activation; percent of tunicamycin response over DMSO baseline; activation, % at 10 µM; 330,000 compounds, 0.34% hits; AID 449763, 2010;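 active = at 10 µM dose, activation of 40% or more, normalized to positive control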
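measured by = luciferase luminescence | assay system = CHO-CHOP cells, stable luciferase reporter of PERK-eIF2a-CHOP signalling | amount = 500 reporter cells seeded per well | timing = 6 h compound exposure at 37 °C after overnight seeding | controls = positive tunicamycin 10 µg/mL, negative DMSO alone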
NR3A LBD binder = binders of NR3A ligand-binding domain, primary screen, biophysical, differential scanning fluorimetry, uHTS; AID 1259313, 2017; 340,000 compounds, 2.5% hits; NR3A LBD differential scanning fluorimetry, Tm shift; 0% = protein alone, 100% = glycine-bound protein; Tm shift relative to glycine control, % at 25 µM;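 active = melting temperature shift of at least 10% of the positive control shift, at one fixed dose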
MPTP block = mitochondrial permeability transition pore inhibitors, primary screen, biochemical, isolated mouse mitochondria, absorbance; AID 602449, 2012; 360,000 compounds, 1.4% hits; inhibition, % at 10 µM; Ca2+ swelling absorbance, 30 min;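 active = inhibition of 50% or more, scaled per plate between neutral and stimulator controls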
aDG glyco up = activators of alpha-DG glycosylation, primary screen, uHTS, Pro5-aDG cells, AlphaScreen | alpha-DG glycosylation AlphaScreen (IIH6); 0% Pro5, 100% B10-LARGE cell signal | activation, % at 10 µM | 360,000 compounds, 0.22% hits;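 active = activation of at least 8% versus controls, or a plate z-score of at least 8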;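 note: Pro5 are CHO cells carrying HIG-tagged alpha-DG that lacks glycosylation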
UPR XBP1 act = activators of adaptive XBP1 UPR arm, primary screen, cell-based, CHO-XBP1 luciferase reporter, luminescence, uHTS. 330,000 compounds, 0.33% hits. IRE1-XBP1 UPR activation; percent of tunicamycin response, DMSO as zero. activation, % at 20 µM;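 active = versus positive control, 20 µM dose yields 30% or more activation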
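Material: CHO cell line with stable XBP1 luciferase reporter; schedule: 16-18 h cell attachment at 37 °C, then 6 h compound exposure; signal: glow luminescence from Steady-Glo reagent; medium: serum-containing F12 medium, 10% FBS; benchmarks: tunicamycin 10 µg/mL and vehicle-only wells; read-out: percent activation relative to tunicamycin reference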
CHOP inhibitor = inhibitors of CHOP promoter induction, primary screen, cell-based, unfolded protein response, luciferase reporter; CHO-K1 CHOP-promoter luciferase, tunicamycin-induced, 15-18 h; inhibition, % at 10 µM; 220,000 compounds, 3.8% hits;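 active = compounds that reduced the stress-induced luciferase reporter signal by more than about 70% of percent inhibition, limit read from the data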
Large screens that a line does not name were inactive.

COc1ccc(Cn2c(-c3ccco3)nc3oc4cc(OC)ccc4c(=O)c3c2=O)cc1	CHOP inhibitor 92
Cc1cc(C(=O)Nc2ccc(S(=O)(=O)Nc3onc(C)c3C)cc2)c(C)o1	none
Clc1cccc(-c2nc(NCc3cccnc3)c3ccccc3n2)c1	NR3A LBD binder 22
O=c1[nH]c(SCc2nc3c(cnn3-c3ccccc3)c(=O)[nH]2)nc2ccccc12	none (no result: UPR CHOP act, UPR XBP1 act)
CN(CC(=O)Nc1cccc(F)c1)C(=O)c1ccc(S(=O)(=O)N2CCCC2)cc1	none (no result: CHOP inhibitor)
Cc1[nH]n(-c2ccccc2)c(=O)c1C=NCc1ccncc1	none
CCc1nc(Nc2cccc(F)c2)c2oc3ccccc3c2n1	NR3A LBD binder 12 (no result: CHOP inhibitor)
COc1ccc2nc(NC(=O)CSc3nnc4n3C(C)(C)Cc3ccccc3-4)sc2c1	NR3A LBD binder 10
O=C(c1ccccc1)c1ccc2nc(-c3ccc(NC(=O)c4ccccc4F)cc3)[nH]c2c1	NR3A LBD binder 18.1
CCC(C(=O)O)n1c(C(F)(F)F)nc2ccccc21 (stereo not given)	NR3A LBD binder 12
CCCCCCSC1=C(C#N)C(c2ccccc2)CC(=O)N1 (stereo not given)	CHOP inhibitor 77.4
O=C(CNCc1ccc(Cl)cc1)Nc1cc(S(=O)(=O)N2CCCC2)ccc1Cl	none (no result: UPR CHOP act, UPR XBP1 act, CHOP inhibitor)
Cc1onc(-c2c(Cl)cccc2Cl)c1C(=O)n1nnc2ccccc21	CHOP inhibitor 96 (no result: NR3A LBD binder, MPTP block, aDG glyco up)
COC(C(=O)N/N=C(\C)c1ccc(C(C)(C)C)cc1)c1ccccc1 (stereo not given)	none (no result: CHOP inhibitor)
COc1ccc(C(=O)Nc2nc(-c3ccccn3)cs2)cc1S(=O)(=O)N1CCOCC1	none (no result: CHOP inhibitor)
CCCOc1ccc(CNC(=S)Nc2ccccc2)cc1Cl	NR3A LBD binder 18 (no result: CHOP inhibitor)
CCCC(=O)N1CCCC(c2cc(C(=O)NCc3ccc(F)cc3)no2)C1 (stereo not given)	none (no result: UPR CHOP act, NR3A LBD binder, UPR XBP1 act, CHOP inhibitor)
COc1ccc(NC(=O)c2cnn(-c3ccccc3)c2C)cc1	none (no result: CHOP inhibitor)
C[C@@H]1CN([C@H](C)CO)C(=O)c2cc(NC(=O)Nc3ccc(C(F)(F)F)cc3)ccc2O[C@H]1CN(C)S(=O)(=O)c1ccc(Cl)cc1	NR3A LBD binder 19 (no result: CHOP inhibitor)
COc1cc(NC(=O)c2ccc(S(=O)(=O)N(C)c3ccccc3)cc2)cc(OC)c1	none (no result: CHOP inhibitor)
O=c1oc2cc(Oc3ccc(C(F)(F)F)cc3[N+](=O)[O-])ccc2c2c1CCC2	none
COc1ccc(OCC(=O)N(C)CC2COc3ccccc3O2)cc1 (stereo not given)	none (no result: CHOP inhibitor)
COC(=O)CSc1nc2nc(C)cc(C)n2n1	none
CCC1CCCCN1C(=O)CSc1nc2c(cnn2-c2ccc(C)cc2)c(=O)[nH]1 (stereo not given)	NR3A LBD binder 16
Cc1ccc(SCc2c(C(=O)N/N=C/c3ccncc3)nnn2-c2nonc2N)cc1	none (no result: CHOP inhibitor)
Cc1ccccc1C(=O)NC(NC(=S)Nc1ccc(S(N)(=O)=O)cc1)C(Cl)(Cl)Cl (stereo not given)	none
COc1ccc(CCNC(=O)c2sc3cc(C)ccc3c2Cl)cc1	NR3A LBD binder 12
CCCCN(CC)C(=O)Cn1ncc2c3ccccc3n(CCC)c2c1=O	none (no result: CHOP inhibitor)
CCCc1cc(-c2[nH]ncc2-c2ccc(C(=O)OCC)o2)c(O)cc1O	none
Cn1c(SCC(=O)Nc2ccc3c(c2)oc2ccccc23)nnc1-c1ccccc1	CHOP inhibitor 88
CCN1CCN(c2nc(-c3ccccn3)nc3ccccc23)CC1	none
COc1ccc(S(=O)(=O)N(C)CC(=O)Nc2ccc(C(F)(F)F)cc2)cc1Cl	CHOP inhibitor 80.8
Cc1cc2c(cc1C)NC(=O)CC(C(F)(F)C(F)(F)C(F)(F)F)=N2	CHOP inhibitor 73
COc1ccc(S(=O)(=O)N2CCC(C)CC2)cc1OC	none (no result: CHOP inhibitor)
CCn1cc(Cl)c(C(=O)Nc2c(C)nn(Cc3c(F)c(F)c(F)c(F)c3F)c2C)n1	none (no result: CHOP inhibitor)
O=C1C2C3C=CC(C3=C3CCCCC3)C2C(=O)N1Cc1ccccc1 (stereo not given)	CHOP inhibitor 86.2 (no result: NR3A LBD binder)
O=c1[nH]c(C2CCN(S(=O)(=O)c3ccc(S(=O)(=O)NC4CC4)cc3)CC2)nc2c1nnn2Cc1ccc(F)cc1	NR3A LBD binder 10 (no result: CHOP inhibitor)
CC(Cc1ccccc1)NC(=O)CCNNC(=O)c1ccncc1 (stereo not given)	none (no result: UPR CHOP act, NR3A LBD binder, UPR XBP1 act, CHOP inhibitor)
CC(=O)Nc1cccc(-c2nc3ccc(NC(C)=O)cc3[nH]2)c1	none
O=C(Nc1cc(Cl)ccc1C(=O)O)c1ccc(CN2C(=O)c3ccccc3C2=O)cc1	NR3A LBD binder 13.2 (no result: UPR CHOP act, UPR XBP1 act, CHOP inhibitor)
CCOC(=O)N1CCN(Cc2nc(N)nc(Nc3ccc(Oc4ccccc4)cc3)n2)CC1	CHOP inhibitor 74.3
CCOC(=O)CSc1nc2c([nH]c3ccccc32)c(=O)n1C	CHOP inhibitor 76
CCCN(c1ccc(C(C)C)cc1)S(=O)(=O)c1c(C)noc1C	CHOP inhibitor 75.7
O=C(CSc1nnc(NC(=O)c2ccccc2Cl)s1)Nc1ccc2c(c1)oc1ccccc12	CHOP inhibitor 71 (no result: NR3A LBD binder, MPTP block, aDG glyco up)
O=C(Nc1ccc(N2CCOCC2)cc1)c1cnsn1	CHOP inhibitor 78.1
Fc1ccc(Oc2nc(-c3ccccn3)nc3ccccc23)cc1	none
Cc1ccc(C)c(Cn2nnc3c(=O)[nH]c(C4CCN(S(=O)(=O)c5ccc(S(=O)(=O)NC6CC6)cc5)CC4)nc32)c1	NR3A LBD binder 12 (no result: CHOP inhibitor)
Cc1nc(S(=O)(=O)c2ccc(Cl)cc2)c(NCc2ccccc2)o1	none
O=C(CNC(=O)c1ccc(C(F)(F)F)cc1)NC1CC1	none (no result: CHOP inhibitor)
Cc1cc(C)n(S(=O)(=O)c2ccc3oc(=O)ccc3c2)n1	none (no result: CHOP inhibitor)
CC(C(=O)Nc1ccccc1Oc1ccccc1)c1ccccc1 (stereo not given)	none
CCC(C)[C@H](NS(=O)(=O)c1ccc(C)cc1)C(=O)N1CCC(C(=O)N[C@@H](Cc2ccccc2)C(=O)O)CC1 (stereo not given in full)	NR3A LBD binder 13 (no result: CHOP inhibitor)
CC(=O)Nc1ccc(S(=O)(=O)N2CCC(N3CCCCC3)CC2)cc1	none (no result: CHOP inhibitor)
CC(NCC(O)COC1CCC(C(C)(C)C)CC1)c1ccccc1 (stereo not given)	CHOP inhibitor 90
O=C(c1ccc2c(c1)CCC2)N1CCN(Cc2ccccc2)CC1	none (no result: UPR CHOP act, NR3A LBD binder, UPR XBP1 act, CHOP inhibitor)
COc1ccc(OCc2cc(C(=O)N(C)Cc3nnc(C)o3)no2)c(Cl)c1	none (no result: CHOP inhibitor)
O=C(Nc1cccc(C(F)(F)F)c1)c1cc2ncc(Br)cn2n1	CHOP inhibitor 79
